Measured values reported in ChEMBL document CHEMBL4715835, “Lipidic synthetic alkaloids as SK3 channel modulators. Synthesis and biological evaluation of 2-substituted tetrahydropyridine derivatives with potential anti-metastatic activity” (Eur J Med Chem, 2020).
Calls of active or inactive are those of the source. No cut-off for these calls is given here.

Experiments:
[1] = system: MDA-MB-435; test: Toxicity in human MDA-MB-435 cells assessed as mortality at 10 uM measured after 24 hrs by MTT assay relative to control; format: cell-based; details: mda-mb-435, 24 h
How it was run: (§1)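 MTT viability assay: about 4 × 10⁴ MDA-MB-435s cells seeded in triplicate with the molecules (tested series 100 nM, 300 nM, 1 µM, 3 µM, 10 µM) and kept 24 h at 37 °C. Medium was then removed and cells incubated 45 min at 37 °C with tetrazolium salt, which viable cells reduce to formazan. Results given as % mortality.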

[2] = Toxicity in human MCF7 cells assessed as reduction in cell number after 48 hrs by Hoechst 33342 staining based assay
How it was run: (§2)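 4000 cells per well. Cells exposed 24 h after seeding to 6 concentrations ([…]) for 48 h. They were then fixed in cold 90% ethanol/5% acetic acid for 20 min and nuclei stained with Hoechst 33342. Plates imaged on a high-content reader. IC₅₀ calculated; normal diploid skin fibroblasts served as control cells.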

[3] = Toxicity in human skin fibroblasts assessed as reduction in cell number after 48 hrs by Hoechst 33342 staining based assay; format: tissue-based, Fibroblast; how it was run: as §2
[4] = Toxicity in human Caco-2 cells assessed as reduction in cell number after 48 hrs by Hoechst 33342 staining based assay; how it was run: as §2
[5] = Toxicity in human PC-3 cells assessed as reduction in cell number after 48 hrs by Hoechst 33342 staining based assay; how it was run: as §2
[6] = Toxicity in human NCI-H727 cells assessed as reduction in cell number after 48 hrs by Hoechst 33342 staining based assay; how it was run: as §2
[7] = system: MDA-MB-435; test: Toxicity in human MDA-MB-435 cells assessed as mortality at 1 uM measured after 24 hrs by MTT assay relative to control; format: cell-based; details: mda-mb-435, 24 h; how it was run: as §1
[8] = Toxicity in human HCT-116 cells assessed as reduction in cell number after 48 hrs by Hoechst 33342 staining based assay; how it was run: as §2
[9] = Toxicity in human MDA-MB-231 cells assessed as reduction in cell number after 48 hrs by Hoechst 33342 staining based assay; how it was run: as §2
[10] = Toxicity in human Huh-7 cells assessed as reduction in cell number after 48 hrs by Hoechst 33342 staining based assay; how it was run: as §2
[11] = system: MDA-MB-435; test: Toxicity in human MDA-MB-435 cells assessed as mortality at 3 uM measured after 24 hrs by MTT assay relative to control; format: cell-based; details: mda-mb-435, 24 h; how it was run: as §1
[12] = system: MDA-MB-435; test: Inhibition of SK3/Orai1 in human MDA-MB-435 cells harboring SK3 shRNA assessed as reduction in Ca2+ influx at 300 nM measured after 1 hr by Fura2-AM dye based fluorescence assay relative to control; format: cell-based
How it was run: (§3)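 Constitutive Ca²⁺ entry in MDA-MB-435s shRD or shSK3 cells, measured 48 h after transfection with 30 nM siOrai1 or siCTL. Cells were treated 1 h with compound and loaded with Fura2-AM for 45 min at 37 °C. They were then resuspended in Ca²⁺-free solution for 20 s before 2 mM CaCl₂ was added. Emission read at 510 nm with 340/380 nm excitation. Steady-state signal normalized to control. Three experiments in triplicate.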

[13] = target: Small conductance calcium-activated potassium channel protein 3 (Homo sapiens) (UniProt Q9UGI6); test: Inhibition of SK3 (unknown origin) expressed in HEK293 cells assessed as reduction in channel current at 2 uM with 0 mV holding potential measured within 10 secs by patch clamp electrophysiological method relative to control; format: cell-based; details: time 10.0 sec
How it was run: (§4)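 Patch clamp on HEK-293 cells stably expressing SK3 (lentiviral). Compound added acutely; DMSO/methanol was the vehicle, and runs with or without apamin. Ramp from −80 to +80 mV, holding at 0 mV, 500 ms ramps at 4 s intervals. Current analyzed at 0 mV to minimize chloride currents, followed as a time course. Pipette solution adjusted to pH 7.2 with KOH.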

[14] = system: MDA-MB-435; test: Antimetastatic activity against human MDA-MB-435 cells harboring shRNA assessed as reduction in cell migration at 100 to 300 nM after 24 hrs […]; format: functional, cell-based; details: dose 100-300 nM
[15] = system: MDA-MB-435; test: Effect on calcium influx in human MDA-MB-435 cells harboring siRNA and siOrai1 at 300 nM measured after 1 hr by Fura2-AM dye based fluorescence assay; format: functional, cell-based; how it was run: as §3
[16] = system: MDA-MB-435; test: Effect on calcium influx in human MDA-MB-435 cells harboring siRNA and siCTL at 300 nM measured after 1 hr by Fura2-AM dye based fluorescence assay; format: functional, cell-based; how it was run: as §3
[17] = target: Small conductance calcium-activated potassium channel protein 3 (Homo sapiens) (UniProt Q9UGI6); test: Inhibition of SK3 (unknown origin) expressed in HEK293 cells assessed as reduction in channel current at 2 uM with 0 mV holding potential in presence of -apamin by patch clamp electrophysiological method; format: cell-based; how it was run: as §4
[18] = system: MDA-MB-435; test: Antimetastatic activity against human MDA-MB-435 cells assessed as reduction in cell migration at 1 uM after 24 hrs by […] relative to control; format: functional; parameters: scale not given: the % may be the effect or the level left
[19] = target: Small conductance calcium-activated potassium channel protein 3 (Homo sapiens) (UniProt Q9UGI6); test: Inhibition of SK3 (unknown origin) expressed in HEK293 cells assessed as reduction in channel current at 2 uM with 0 mV holding potential by patch clamp electrophysiological method; format: cell-based; how it was run: as §4
[20] = target: ORAI1/STIM1 (Homo sapiens) (UniProt Q96D31+Q13586); test: Inhibition of STIM1/Orai1 (unknown origin) expressed in HEK293 cells assessed as reduction in Ca2+-release activated Ca2+ entry current at 2 uM by whole cell patch clamp electrophysiological method; format: cell-based
[21] = target: Small conductance calcium-activated potassium channel protein 3 (Homo sapiens) (UniProt Q9UGI6); test: Inhibition of SK3 in human MDA-MB-435 cells harboring SK3 shRNA assessed as reduction in Ca2+ influx at 300 nM measured after 1 hr by Fura2-AM dye based fluorescence assay; format: cell-based; how it was run: as §3
[22] = system: MDA-MB-435; test: Antimetastatic activity against human MDA-MB-435 cells assessed as reduction in cell migration at 100 to 300 nM after 24 hrs by crystal violet staining based assay relative to control; parameters: scale not given: the % may be the effect or the level left; details: dose 100-300 nM

Sequence of Small conductance calcium-activated potassium channel protein 3 (Homo sapiens) (Q9UGI6 whole entry): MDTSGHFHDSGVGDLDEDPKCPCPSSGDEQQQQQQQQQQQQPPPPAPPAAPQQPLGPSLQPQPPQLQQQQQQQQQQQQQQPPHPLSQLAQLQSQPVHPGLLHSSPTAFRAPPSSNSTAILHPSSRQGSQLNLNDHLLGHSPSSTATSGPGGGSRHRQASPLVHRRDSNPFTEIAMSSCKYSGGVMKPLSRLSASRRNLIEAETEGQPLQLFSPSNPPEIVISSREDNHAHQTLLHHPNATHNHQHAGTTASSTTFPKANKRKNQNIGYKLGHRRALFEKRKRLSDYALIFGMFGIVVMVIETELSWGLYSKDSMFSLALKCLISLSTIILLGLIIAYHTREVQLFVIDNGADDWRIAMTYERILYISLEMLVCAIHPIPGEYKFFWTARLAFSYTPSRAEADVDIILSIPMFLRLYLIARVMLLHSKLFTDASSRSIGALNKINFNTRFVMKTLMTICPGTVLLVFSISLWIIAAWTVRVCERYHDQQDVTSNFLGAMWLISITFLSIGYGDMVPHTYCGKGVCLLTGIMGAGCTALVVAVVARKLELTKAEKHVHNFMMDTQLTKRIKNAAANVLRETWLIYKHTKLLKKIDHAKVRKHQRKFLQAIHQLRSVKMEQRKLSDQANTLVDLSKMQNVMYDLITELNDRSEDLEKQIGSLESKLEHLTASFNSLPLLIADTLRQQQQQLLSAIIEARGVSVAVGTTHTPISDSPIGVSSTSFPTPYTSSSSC
Sequence of ORAI1/STIM1 (Homo sapiens) (Q13586 23-685 partner limits assumed): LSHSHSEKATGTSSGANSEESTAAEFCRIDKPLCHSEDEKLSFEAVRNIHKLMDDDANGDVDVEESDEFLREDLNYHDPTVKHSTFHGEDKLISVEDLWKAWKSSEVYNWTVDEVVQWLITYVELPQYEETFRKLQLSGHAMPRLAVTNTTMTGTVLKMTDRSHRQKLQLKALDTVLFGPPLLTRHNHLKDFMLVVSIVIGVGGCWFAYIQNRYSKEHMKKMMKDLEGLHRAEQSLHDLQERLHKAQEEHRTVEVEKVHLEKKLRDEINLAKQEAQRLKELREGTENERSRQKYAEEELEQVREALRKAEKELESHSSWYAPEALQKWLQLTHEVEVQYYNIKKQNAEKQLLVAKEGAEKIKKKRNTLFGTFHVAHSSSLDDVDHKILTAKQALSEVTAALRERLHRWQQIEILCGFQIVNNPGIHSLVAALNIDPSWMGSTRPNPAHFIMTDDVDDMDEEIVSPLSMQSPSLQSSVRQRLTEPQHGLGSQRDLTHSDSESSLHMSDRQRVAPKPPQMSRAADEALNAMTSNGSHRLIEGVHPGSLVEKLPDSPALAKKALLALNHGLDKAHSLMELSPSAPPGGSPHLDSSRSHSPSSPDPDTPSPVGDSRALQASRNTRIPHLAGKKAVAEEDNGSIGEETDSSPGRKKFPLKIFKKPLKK
Sequence of ORAI1/STIM1 (Homo sapiens) (Q96D31 whole entry): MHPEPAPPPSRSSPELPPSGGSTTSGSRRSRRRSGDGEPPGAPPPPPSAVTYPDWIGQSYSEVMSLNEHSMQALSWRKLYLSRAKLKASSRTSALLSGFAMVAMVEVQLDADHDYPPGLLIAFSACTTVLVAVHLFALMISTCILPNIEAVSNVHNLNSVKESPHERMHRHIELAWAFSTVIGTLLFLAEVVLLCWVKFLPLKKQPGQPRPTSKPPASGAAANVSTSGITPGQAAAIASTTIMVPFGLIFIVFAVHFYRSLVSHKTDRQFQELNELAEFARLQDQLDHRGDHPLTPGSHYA

Structure (SMILES)	mortality [1]	IC50 at 48 h [2]	IC50 at 48 h [3]	IC50 at 48 h [4]	IC50 at 48 h [5]	IC50 at 48 h [6]	mortality [7]	IC50 at 48 h [8]	IC50 at 48 h [9]	IC50 at 48 h [10]	mortality [11]	further results
CCCCCCCCCCCCCCCCC[C@@H](O)C[C@@H]1C=CCCN1C	80%	> 25 µM	> 25 µM	21 µM	> 25 µM	> 25 µM	0%	> 25 µM	> 25 µM	> 25 µM	–	–
CCCCCCCCCCCCCCCCC[C@@H](C[C@@H]1C=CCCN1C)OC(C)=O	20%	> 25 µM	24 µM	9 µM	26 µM	> 25 µM	0%	24 µM	22 µM	> 25 µM	–	–
CCCCCCCCCCCCCCCCCCCC(O)Cc1ccccn1 (centres undefined)	–	–	–	–	–	–	20%	–	–	–	20%	–
CCCCCCCCCCCCCCCCCCC[C@H](O)C[C@@H]1C=CCCN1C	–	> 25 µM	> 25 µM	14 µM	> 25 µM	> 25 µM	30%	> 25 µM	> 25 µM	> 25 µM	30%	–
CCCCCCCCCCCCCCCCCC(Cc1ccccn1)OC (centres undefined)	0%	–	–	–	–	–	0%	–	–	–	–	–
CCCCCCCCCCCCCCCCCC(O)Cc1ccccn1 (centres undefined)	0%	–	–	–	–	–	0%	–	–	–	–	–
CCCCCCCC/C=C\CCCCCCC[C@H](O)C[C@@H]1C=CCCN1C	–	18 µM	25 µM	6 µM	19 µM	> 25 µM	30%	15 µM	14 µM	24 µM	40%	–
CCCCCCCCCCCCCCCCC[C@H](O)C[C@@H]1C=CCCN1C	0%	> 25 µM	> 25 µM	16 µM	> 25 µM	> 25 µM	0%	> 25 µM	> 25 µM	> 25 µM	–	inhibition [12]: < 40%; inhibition [13]: 50%; Activity [14]: inactive; Activity [15]: inactive; Activity [16]: inactive; inhibition [17]: Active; Activity [18]: <=60%; inhibition [19]: 90%; inhibition [20]: inactive; inhibition [21]: inactive; Activity [22]: <=60%
CCCCCCCC/C=C\CCCCCCCC(Cc1ccccn1)OC (centres undefined)	–	–	–	–	–	–	20%	–	–	–	25%	–
